Calls of active or inactive are those of the source.
How the values were obtained:
Mus musculus [1] = assay: Antipsychotic activity in ip dosed albino CD-1 mouse assessed as spontaneous motor activity for 15 mins intervals for 2 hrs by conditioned avoidance test; format: functional; conditions: for ED50: CD-1, ip
Mus musculus [2] = assay: Antiparkinson activity in albino CD-1 mouse assessed as inhibition of oxotremorine-induced hypothermia at 40 mg/kg, ip; format: functional, organism-based; set-up: dose 40 mg/kg
Method in brief: (§1)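 Five male CD-1 mice per group were pretreated ip with saline or compound 60-90 min before oxotremorine 1.0 mg/kg ip. Oxotremorine-induced hypothermia or salivation was then assessed.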

Mus musculus [3] = assay: Antidepressant activity in albino CD-1 mouse assessed as inhibition of reserpine-induced hypothermia up to 40 mg/kg, ip; format: functional, organism-based; set-up: dose 40 mg/kg
Method in brief: (§2)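 CD-1 male mice were dosed ip in distilled water 60-90 min before challenge with reserpine (4 mg/kg ip). Hypothermia, sedation and ptosis were assessed. Rectal temperature was taken with a tele-thermometer fitted with a small-animal probe.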

Mus musculus [4] = assay: Analgetic activity in albino CD-1 mouse assessed as inhibition of thermally-induced pain at 10 to 20 mg/kg, ip; format: functional, organism-based
Method in brief: (§3)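 Male albino CD-1 mice (18-25 g) were given compound ip in distilled water and tested 60-90 min later on a hot wire analgetic apparatus at 50°. Reaction times were compared with saline-pretreated controls. Each point used 5 treated and 20 control mice and is reported as mean ± SEM in seconds. Statistics were analysis of variance followed by t test or Mann-Whitney U.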

Mus musculus [5] = assay: Neurotoxicity against ip dosed albino CD-1 mouse assessed as time of peak effect by rotarod test; format: toxicity, organism-based; conditions: in vivo
Method in brief: (§4)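 Male CD-1 mice (18-25 g), five per group, were dosed ip in distilled water. The endpoint was failure to stay for 1 min on a horizontal rod rotating at 6 rpm. Time of peak effect was determined on the rod, and TD50 was measured at that time. TD50 is given with 95% confidence limits by Litchfield-Wilcoxon.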

[6] = Acute toxicity in ip dosed albino CD-1 mouse after 24 hrs; format: organism-based; conditions: in vivo
Method in brief: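 Male albino CD-1 mice (18-25 g), groups of eight. Each mouse got a single ip injection of compound dissolved in distilled water. Lethality was scored 24 hr after dosing. LD50 was calculated with 95% confidence limits by the Litchfield and Wilcoxon method.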

Mus musculus [7] = assay: Antidepressant activity in albino CD-1 mouse assessed as inhibition of reserpine-induced ptosis up to 40 mg/kg, ip; format: functional, organism-based; set-up: dose 40 mg/kg; method in brief: as §2
[8] = Neurotoxicity against ip dosed albino CD-1 mouse by rotarod test; format: toxicity, organism-based; conditions: in vivo; method in brief: as §4
Mus musculus [9] = assay: Acute toxicity in ip dosed albino CD-1 mouse assessed as mortality after 2 to 3 hrs; format: organism-based; conditions: in vivo
Mus musculus [10] = assay: Toxicity in albino CD-1 mouse assessed as reduction of rectal temperature at 40 mg/kg, ip; format: organism-based; set-up: dose 40 mg/kg, route intraperitoneal; conditions: in vivo
Method in brief: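 Rectal temperature of male CD-1 mice was recorded by tele-thermometer with a small-animal probe at time of peak activity (60-90 min) after 40 mg/kg ip in distilled water.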

Mus musculus [11] = assay: Antiparkinson activity in ip dosed albino CD-1 mouse assessed as inhibition of oxotremorine-induced diarrhea, and tremors; format: functional, organism-based
Mus musculus [12] = assay: Toxicity in ip dosed albino CD-1 mouse assessed as muscle weakness and flaccidity; format: organism-based, Muscle tissue; conditions: in vivo
Ileum [13] = assay: Antispasmodic activity in guinea pig ileum assessed as inhibition of barium chloride-induced spasm at 5 x 10^-7 M; format: functional; conditions: Cavia porcellus
Method in brief: (§5)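 Isolated guinea pig ileum (both sexes) was suspended in Krebs' solution at 37 ± 0.5°, gassed with 95% O2-5% CO2. Antihistaminic, anticholinergic and nonselective antispasmodic activity were measured.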

Mus musculus [14] = assay: Antiparkinson activity in albino CD-1 mouse assessed as inhibition of oxotremorine-induced diarrhea, and tremors at 5 to 40 mg/kg, ip; format: functional, organism-based
Mus musculus [15] = assay: Anticonvulsant activity in albino CD-1 mouse assessed as protection against pentylenetetrazol-induced tonic seizure ratio at 40 mg/kg, ip administered 60 to 90 mins before pentylenetetrazol challenge relative to control; format: functional; conditions: route intraperitoneal
Method in brief: (§6)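 Male CD-1 mice (18-25 g), 8-10 per group, received saline (1 ml/100 g) or compound (40 mg/kg) ip 60-90 min before seizure induction. Seizures were induced by iv infusion of 0.5% pentylenetetrazole solution. The minimal (clonic) and maximal (tonic) seizure thresholds were determined.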

Mus musculus [16] = assay: Neuromuscular blocking activity in albino CD-1 mouse up to 20 mg/kg, ip; format: organism-based; set-up: dose 20 mg/kg, route intraperitoneal; conditions: in vivo
Method in brief: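 Male CD-1 mice were dosed ip in distilled water and tested 60-90 min later. Neuromuscular blockade was judged by ability to remain on a wire mesh screen inclined at 60°.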

Mus musculus [17] = assay: Antidepressant activity in albino CD-1 mouse assessed as inhibition of reserpine-induced sedation up to 40 mg/kg, ip; format: functional, organism-based; set-up: dose 40 mg/kg; method in brief: as §2
Ileum [18] = assay: Antispasmodic activity in guinea pig ileum assessed as inhibition of histamine-induced contraction at 10^-8 to 10^-6 M; format: functional, tissue-based; conditions: Cavia porcellus; method in brief: as §5
Mus musculus [19] = assay: Antiparkinson activity in albino CD-1 mouse assessed as inhibition of oxotremorine-induced salivation at 100 mg/kg, ip; format: functional; method in brief: as §1
Mus musculus [20] = assay: Anticonvulsant activity in albino CD-1 mouse assessed as protection against pentylenetetrazol-induced clonic seizure ratio at 40 mg/kg, ip administered 60 to 90 mins before pentylenetetrazol challenge relative to control; format: functional; conditions: route intraperitoneal; method in brief: as §6
Mus musculus [21] = assay: Antidepressant activity in albino CD-1 mouse assessed as potentiation of L-dopa-induced effect up to 40 mg/kg, ip; format: functional, organism-based; set-up: dose 40 mg/kg
Method in brief: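 Compound was given ip in distilled water to male CD-1 mice. Potentiation of stimulation induced by L-Dopa (100 mg/kg ip) was assessed.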

Ileum [22] = assay: Antispasmodic activity in guinea pig ileum assessed as inhibition of acetylcholine-induced contraction at 10^-8 to 10^-6 M; format: functional, tissue-based; conditions: Cavia porcellus; method in brief: as §5
Mus musculus [23] = assay: Analgetic activity in albino CD-1 mouse assessed as inhibition of thermally-induced pain at 10 to 15 mg/kg, ip relative to control; format: functional; conditions: dose mg/kg 10-15; route intraperitoneal; method in brief: as §3
Mus musculus [24] = assay: Analgetic activity in albino CD-1 mouse assessed as inhibition of thermally-induced pain at 20 to 40 mg/kg, ip relative to control; format: functional; set-up: scale not given: the % may be the effect or the level left; conditions: dose mg/kg 20-40; route intraperitoneal; method in brief: as §3
Mus musculus [25] = assay: Antiparkinson activity in albino CD-1 mouse assessed as inhibition of oxotremorine-induced diarrhea, and tremors at 20 to 40 mg/kg, ip; format: functional; set-up: scale not given: the % may be the effect or the level left; conditions: dose mg/kg 20-40; route intraperitoneal
Mus musculus [26] = assay: Analgetic activity in albino CD-1 mouse assessed as inhibition of thermally-induced pain at 5 mg/kg, ip; format: functional, organism-based; set-up: dose 5 mg/kg; method in brief: as §3
Mus musculus [27] = assay: Antiparkinson activity in albino CD-1 mouse assessed as inhibition of oxotremorine-induced diarrhea, and tremors at 5 mg/kg, ip; format: functional; set-up: scale not given: the % may be the effect or the level left; conditions: route intraperitoneal

CCN(C)[C@@H]1CCN([C@H]2Cc3ccccc3Sc3ccc(Cl)cc32)C1
Activity (Mus musculus [1]): Dose-dependent effect | ED50 (Mus musculus [1]): 12 mg/kg | Activity (Mus musculus [2]): inactive | Activity (Mus musculus [3]): inactive | Activity (Mus musculus [4]): Active | Time (Mus musculus [5]): 60 min | LD50 at 24 h [6]: 186 mg/kg | Activity (Mus musculus [7]): inactive | TD50 [8]: 13.6 mg/kg | Activity (Mus musculus [9]): Toxic | T (Mus musculus [10]): 5.1 °C | Activity (Mus musculus [11]): Dose-dependent effect | Activity (Mus musculus [12]): Toxic | inhibition at 0.5 µM (Ileum [13]): 40% | Activity (Mus musculus [14]): Active | Ratio (Mus musculus [15]): 0.73 | Activity (Mus musculus [16]): Non-toxic | Activity (Mus musculus [17]): inactive | inhibition (Ileum [18]): Active | Activity (Mus musculus [19]): inactive | Ratio (Mus musculus [20]): 1.24 | Activity (Mus musculus [21]): inactive | inhibition (Ileum [22]): Active | fold change (FC) (Mus musculus [23]): 1.5 | Activity (Mus musculus [24]): 23%

CCN(C)[C@@H]1CCN([C@@H]2Cc3ccccc3Sc3ccc(Cl)cc32)C1
Activity (Mus musculus [1]): Dose-dependent effect | ED50 (Mus musculus [1]): 6.4 mg/kg | Activity (Mus musculus [2]): inactive | Activity (Mus musculus [25]): 93% | Activity (Mus musculus [3]): inactive | Activity (Mus musculus [4]): Active | Time (Mus musculus [5]): 60 min | LD50 at 24 h [6]: 217 mg/kg | Activity (Mus musculus [7]): inactive | TD50 [8]: 6.4 mg/kg | Activity (Mus musculus [9]): Toxic | T (Mus musculus [10]): 5.1 °C | Activity (Mus musculus [11]): Dose-dependent effect | Activity (Mus musculus [12]): Toxic | Activity (Mus musculus [26]): Active | inhibition at 0.5 µM (Ileum [13]): 40% | Activity (Mus musculus [14]): Active | Ratio (Mus musculus [15]): 0.75 | Activity (Mus musculus [16]): Non-toxic | Activity (Mus musculus [17]): inactive | inhibition (Ileum [18]): Active | Activity (Mus musculus [27]): 60% | Activity (Mus musculus [19]; route intraperitoneal): 60% | Ratio (Mus musculus [20]): 1.08 | Activity (Mus musculus [21]): inactive | inhibition (Ileum [22]): Active | fold change (FC) (Mus musculus [23]): 1.5 | Activity (Mus musculus [24]): 23%

CCN(C)[C@H]1CCN([C@@H]2Cc3ccccc3Sc3ccc(Cl)cc32)C1
Activity (Mus musculus [1]): Dose-dependent effect | ED50 (Mus musculus [1]): 12 mg/kg | Activity (Mus musculus [2]): inactive | Activity (Mus musculus [3]): inactive | Activity (Mus musculus [4]): Active | Time (Mus musculus [5]): 60 min | LD50 at 24 h [6]: 177 mg/kg | Activity (Mus musculus [7]): inactive | TD50 [8]: 12.5 mg/kg | Activity (Mus musculus [9]): Toxic | T (Mus musculus [10]): 5.1 °C | Activity (Mus musculus [11]): Dose-dependent effect | Activity (Mus musculus [12]): Toxic | inhibition at 0.5 µM (Ileum [13]): 40% | Activity (Mus musculus [14]): Active | Ratio (Mus musculus [15]): 1 | Activity (Mus musculus [16]): Non-toxic | Activity (Mus musculus [17]): inactive | inhibition (Ileum [18]): Active | Activity (Mus musculus [19]; route intraperitoneal): 27% | Ratio (Mus musculus [20]): 1.27 | Activity (Mus musculus [21]): inactive | inhibition (Ileum [22]): Active | fold change (FC) (Mus musculus [23]): 1.5 | Activity (Mus musculus [24]): 23%

CCN(C)[C@H]1CCN([C@H]2Cc3ccccc3Sc3ccc(Cl)cc32)C1
Activity (Mus musculus [1]): Dose-dependent effect | ED50 (Mus musculus [1]): 6.8 mg/kg | Activity (Mus musculus [2]): inactive | Activity (Mus musculus [25]): 93% | Activity (Mus musculus [3]): inactive | Activity (Mus musculus [4]): Active | Time (Mus musculus [5]): 60 min | LD50 at 24 h [6]: 175 mg/kg | Activity (Mus musculus [7]): inactive | TD50 [8]: 6.2 mg/kg | Activity (Mus musculus [9]): Toxic | T (Mus musculus [10]): 5.1 °C | Activity (Mus musculus [11]): Dose-dependent effect | Activity (Mus musculus [12]): Toxic | Activity (Mus musculus [26]): Active | inhibition at 0.5 µM (Ileum [13]): 40% | Activity (Mus musculus [14]): Active | Ratio (Mus musculus [15]): 0.93 | Activity (Mus musculus [16]): Non-toxic | Activity (Mus musculus [17]): inactive | inhibition (Ileum [18]): Active | Activity (Mus musculus [27]): 60% | Activity (Mus musculus [19]): inactive | Ratio (Mus musculus [20]): 1.16 | Activity (Mus musculus [21]): inactive | inhibition (Ileum [22]): Active | fold change (FC) (Mus musculus [23]): 1.5 | Activity (Mus musculus [24]): 23%

Source: ChEMBL document CHEMBL3272322, “8-chloro-(S)- and -(R)-10-((S)-and -(R)-3'-methylethylaminopyrrolidino)- 10,11-dihydrodibenzo(b,f)thiepins. Synthesis and pharmacological studies” (J Med Chem, 1976)
